Assay results gathered from unrelated publications.
Compare with care: the assays were run in different laboratories.
Target: Tyrosine-protein kinase Lyn (LYN, Homo sapiens, UniProt P07948)

| SMILES | test | conditions | remaining binding |
| --- | --- | --- | --- |
| Cc1cnn2ncc(-c3ccnc(N(C)C)n3)c2c1 | binding | 1 µM | 92% |
| O=C(c1ccc(Nc2ncc(Cl)c(-c3ccc(Cl)s3)n2)cc1)N1CCC(N2CCCC2)CC1 | binding, competition with immobilised ligand | 1 µM | 87% |
| COc1cnc(Nc2cccc(S(N)(=O)=O)c2)nc1N1CCN(c2ccccc2)CC1 | binding, competition with immobilised ligand | 1 µM | 92% |
| Cc1cnc(Nc2ccc(C(=O)N3CCC(N4CCCC4)CC3)cc2)nc1-c1cc2ccccc2s1 | binding, competition with immobilised ligand | 1 µM | 78% |
| O=C(NCc1ncc(C(F)(F)F)cc1Cl)c1ccc2c(c1)C1(CCS(=O)(=O)CC1)[C@H](C1CC1)N2S(=O)(=O)c1ccc(F)cc1 | cell-free assay, competition with immobilised ligand | 1 µM | 100% |
| CN(CCCC(F)(F)F)c1nccc(-c2cnn3ncccc23)n1 | binding | 1 µM | 86% |
| COc1ncc2cc3ccccc3nc2c1C#N | cell-free assay, competition with immobilised ligand | 5 µM | 94% |
| CC1=C(C#N)C(c2ccc3c(c2)c(NC(=O)c2ccccc2C)nn3C)C(C#N)=C(C)N1 | cell-free assay, competition with immobilised ligand | 1 µM | 89% |
| CCN1CCN(Cc2ccc(C(=O)Nc3ccc(C)c(Oc4ccc5c(c4)CC(=O)N5)c3)cc2C(F)(F)F)CC1 | binding, competition with immobilised ligand | 1 µM | 52% |
| C[C@@H]1CCN(c2nccc(-c3cnn4ncccc34)n2)C1 | binding | 1 µM | 93% |
| CSc1cccnc1N1CCN(Cc2nc3ccccc3[nH]2)CC1 | cell-free assay, competition with immobilised ligand | 1 µM | 95% |
| CN(C)c1nccc(-c2cnc3ncccn23)n1 | binding | 1 µM | 100% |
| COc1cnc(Nc2cccc(S(N)(=O)=O)c2)nc1N1CCN(c2ccccc2)C(=O)C1 | binding, competition with immobilised ligand | 1 µM | 100% |
| CNC(=O)Nc1ccc2c(c1)[C@@]1(CC2)OC(=O)N(CC(=O)N(Cc2ccc(F)cc2)[C@@H](C)C(F)(F)F)C1=O | cell-free assay, competition with immobilised ligand | 1 µM | 100% |
| C[C@@H](c1ccc(-n2cnc3c(N)ncnc32)cc1)N1CCc2nn(C)c(Cc3ccccc3)c2C1=O | binding, competition with immobilised ligand | 0.1 µM | 100% |
| COCCOc1nc(-c2ccc(Cl)nc2)nc2c1CN(C(=O)c1ncn3ccccc13)CC2 | cell-free assay, competition with immobilised ligand | 0.1 µM | 73% |
| CC1CCCN1c1nccc(-c2cnn3ncccc23)n1 (stereo not drawn) | binding | 1 µM | 84% |
| Cc1ccc(-n2nc(C(C)(C)C)cc2NC(=O)Nc2ccc(-n3c(N)c(C(N)=O)c4nc5ccccc5nc43)cc2)cc1 | cell-free assay, competition with immobilised ligand | 1 µM | 0.85% |
| c1cnn2ncc(-c3ccnc(N4CCC45COC5)n3)c2c1 | binding | 1 µM | 88% |
| O=C(NCC1CCOCC1)c1n[nH]cc1NC(=O)c1c(F)cccc1F | binding, competition with immobilised ligand | 1 µM | 92% |
| COc1cc(-c2cn(C3CCc4c(F)cccc4N(CC(F)(F)F)C3=O)nn2)ccc1-n1cnc(C)c1 (stereo not drawn) | cell-free assay, competition with immobilised ligand | 1 µM | 100% |
| N[C@@H]1CCN(c2nccc(-c3cnn4ncccc34)n2)C1 | binding | 1 µM | 100% |
| CCC(=O)N[C@@H]1CC[C@H](C(=O)N(C)c2ccc(-c3nc4ccccc4o3)cc2)C1 | cell-free assay, competition with immobilised ligand | 1 µM | 92% |
| O=C(c1ccc(Nc2ncc(Cl)c(-c3cc4ccccc4s3)n2)cc1)N1CCC(N2CCCC2)CC1 | binding, competition with immobilised ligand | 1 µM | 83% |
